Laboratory results reported in PubChem BioAssay AID2805 (Sanford-Burnham Center for Chemical Genomics, 2010).
Hit rate of the full screen: of about 330,000 compounds, about 780 (0.24%) were called active. The entries come from a sample that favours actives as a whole. A number with no mark means an inactive call.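 Rule for the calls: active = activation factor of at least 2 at 20 µM; inactive = the rest.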

Each molecule was assayed on intestinal alkaline phosphatase [Mus musculus] (assay: activators of mouse IAP, primary screen, biochemical, luminescence, uHTS (AID 2805)). Conditions: muIAP, CDP-Star luminescence, 30 min, at 10 µM, active compounds read high.
Method in brief: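 System: mouse IAP enzyme. Reagent: CDP-Star chemiluminescent phosphatase substrate. Benchmarks: DMSO wells, no-enzyme wells. Times: 30 min enzyme-substrate-compound incubation at room temperature. Detection: luminescence from enzymatic CDP-Star hydrolysis. Doses: test compounds delivered from DMSO solution.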

SMILES | activation factor
C=CCn1c(O)c(/C=N/N2CCOCC2)c(=O)[nH]c1=S | 1.03
O=C1C2(Cl)C3(Cl)C4(Cl)C(Cl)(Cl)C5(Cl)C3(Cl)C1(Cl)C5(Cl)C24Cl (stereo not given) | 0.917 [1 = vehicle-only enzyme signal, 0 = enzyme-free wells]
N#CC1=C(N)Oc2c(c(=O)oc3ccccc23)C1c1ccccc1OC(=O)c1cccs1 (stereo not given) | 0.989
O=C1NC(=O)C(C/C=C/c2ccccc2)C(=O)N1 | 0.991
Cc1cc(C)cc(NC(=S)NC2CC3CCCC(C2)N3Cc2cccs2)c1 (stereo not given) | 5.54 (active)
